Laboratory results taken from article PMC4327942 (Chemistry & biology, 2010).
Blank lines part the entries; values can stand above or below the compound they belong to.

What was measured:
[1] = test system: HIF ODD-luciferase reporter; experiment: ODD-luc reporter activation, concentration titration in 96-well plates; format: cell-based, human; details: SH-SY5Y; for IC50: Homo sapiens, read-out: IC50 (reporter activation); for “Lag,” (concentration lag of reporter titration curve): ODD-luc reporter
[2] = Iron binding by displacement of calcein from its complex with iron; format: physicochemical; details: for ka, association rate constant for iron binding: calcein-iron complex 1 μM:1 μM, oxyquinoline 5-20 μM; for Kd: read-out: KFe, apparent iron binding constant, calcein displacement, 5 mM Tris-HCl buffer (pH 7.5)
[3] = test system: HIF ODD-luciferase reporter; experiment: HTS of SH-SY5Y ODD-luc reporter cells, 384-well, 10 μM compound, 3 hr; format: cell-based, human; details: for activation at 10 µM: Homo sapiens, SH-SY5Y, 3 h, read-out: reporter activation (%)
cortical neurons = experiment: Neuroprotection in HCA; format: cell-based, rat; details: HCA model
Outline: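 Forebrain neurons from E17 Sprague-Dawley rat embryos were plated at 10^6 cells/ml in 96-well plates. After 16 hr they were rinsed with warm PBS and moved to MEM containing 5 mM HCA plus test compound (0.25-2 μM). Incubation ran 24 hr or longer, until HCA-only controls reached 90% death. Viability was read by MTT.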

[4] = 10 μM, 3 hr, SH-SY5Y-ODD-luc cells

IC50 [1]: 4500 ± 500 nM
Kd [2]: 80 ± 20 nM
SMILES: Cc1cc(C2CCCCC2)n(O)c(=O)c1 [Ciclopirox, ciclopirox]
“Lag,” (concentration lag of reporter titration curve) [1]: 2 ± 0.5 µM
ka, association rate constant for iron binding [2]: 300 ± 50 M⁻¹ s⁻¹
increase of background signal for the wild-type ODD-luc reporter (PYIP line) ([3]; 10 μM, 3 hr incubation): 10 fold
reporter signal as % of the threshold value (control line AYIA) ([3]; 10 μM, 3 hr incubation, PYIP line): ~50%

SMILES: O=C1/C(=N\Nc2nccs2)C(c2ccccc2)=NN1c1ccccc1 [I, (Z)-1,3-diphenyl-4-(thiazol-2-yl-hydrazono)-1H-pyrazol-5(4H)-one]
activation at 10 µM [3]: 86%

iron chelation properties in solution (in words) [2]: no iron chelation properties in solution
SMILES: NNc1nc(-c2ccccc2)cc(-c2ccccc2)n1 [II, 2-hydrazinyl-4,6-diphenylpyrimidine]
reporter activation (fold) [3, 4]: 6.7 fold
activation at 10 µM [3]: 64%

SMILES: Oc1cccc2cccnc12 [Oxyquinoline, 8-hydroxyquinoline]
times less potent as neuroprotectants (versus compounds 7 and 8) (cortical neurons): 20-40 times
IC50 [1]: 10000 ± 1000 nM
“Lag,” (concentration lag of reporter titration curve) [1]: 4 ± 0.5 µM
ka, association rate constant for iron binding [2]: 110 ± 20 M⁻¹ s⁻¹
Kd [2]: 200 ± 50 nM
reporter activation (fold) [3, 4]: 4-5 fold
activation at 10 µM [3]: 35 to 45%

SMILES: O=C(C=C(O)c1ccccc1)c1ccccc1O [2′β-dihydroxychalcone]
reporter activation (fold) [3, 4]: 7.5 fold
reporter activation (%) ([3]; 10 μM, 3 hr, SH-SY5Y-ODD-luc cells, ciclopirox = 100%, DMSO = 0%): 71%

SMILES: O=C1/C(=N\Nc2nc3ccccc3s2)C(c2ccccc2)=NN1c1ccccc1 [(Z)-4-(benzo[d]thiazol-2-yl-hydrazono)-1,3-diphenyl-1H-pyrazol-5(4H)-one]
activation at 10 µM [3]: 70%

SMILES: N[C@@H](Cc1ccc(O)c(O)c1)C(=O)O [L-Dopa]
reporter activation (fold) [3, 4]: 3 fold
activation at 10 µM [3]: 21%

SMILES: S=C(Nc1ccccc1)Nc1nccs1 [III, 1-phenyl-3-(1,3-thiazol-2-yl)thiourea]
reporter activation (fold) [3, 4]: 5 fold
activation at 10 µM [3]: 41%
